Laboratory results reported in ChEMBL document CHEMBL6074702, “Discovery of 4-(5-Membered)Heteroarylether-6-methylpicolinamide Negative Allosteric Modulators of Metabotropic Glutamate Receptor Subtype 5” (ACS Med Chem Lett, 2024).
Values belong to the compound of their own block, whether it stands above or below them. Active and inactive are the calls of the source. No cut-off for these calls is given here.

Key:
[1] = Unbound fraction in rat plasma at 5 uM incubated for 6 hrs by equilibrium dialysis based LC-MS/MS analysis; format: ADME, cell-free
Outline: (§1)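 Equilibrium dialysis of plasma spiked at 5 μM final against DPBS, in triplicate, 6 h at 37 °C. Samples were matrix-matched, acetonitrile-extracted with carbamazepine as internal standard, and analyzed by LC-MS/MS. fu = buffer-side/plasma-side analyte:IS peak area ratio, mean of 3 replicates.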

[2] = Ratio of unbound drug concentration in Sprague-Dawley rat brain to plasma at 0.2 mg/kg, iv measured after 0.25 hrs by LC-MS/MS analysis; format: ADME, organism-based
Outline: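 Male Sprague Dawley rats (n = 1) received a single IV dose through a jugular catheter, formulated in 10% ethanol/40% PEG400/50% DMSO at 0.5 mL/kg. Terminal plasma (K2EDTA) and whole brain were taken at 15 min. Brain was homogenized in isopropanol:water 7:3. Samples were acetonitrile-precipitated with carbamazepine as internal standard and quantified by LC-MS/MS against a plasma standard curve, with dilution correction.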

[3] = Unbound fraction in rat brain at 1 uM incubated for 6 hrs by equilibrium dialysis based LC-MS/MS analysis; format: ADME, tissue-based
Outline: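 Naïve rat brain was homogenized in DPBS (1:3 w/w) and dialyzed against DPBS at 1 μM final, in triplicate, 6 h at 37 °C. Quantification was by LC-MS/MS. Diluted fu2 = buffer/homogenate peak area ratio, corrected to undiluted fu using the 1/4 dilution equation; mean of 3 replicates.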

[4] = Drug metabolism in cryopreserved cynomolgus monkey Hepatocyte assessed as amide hydrolysis mediated metabolite formation at 10 uM measured after 4 hrs; format: ADME, cell-based, Macaca fascicularis; conditions: hepatocytes
Outline: (§2)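 Rat, dog, monkey and human hepatocytes were incubated with 10 μM compound and sampled at 0 and 4 h. Metabolites were tentatively identified by accurate-mass LC-MS (observed m/z). Retention times were taken from MS extracted ion chromatograms.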

[5] = biological target: Metabotropic glutamate receptor 3 (Homo sapiens) (UniProt Q14832); assay: Negative allosteric modulation of human mGlu3 receptor expressed in HEK293 cells harboring GIRK assessed as maximal inhibition response by thallium flux assay relative to glutamate; format: cell-based; conditions: filed as negative allosteric modulator
Chain of Metabotropic glutamate receptor 3 (Homo sapiens) (Q14832 23-879 limits assumed): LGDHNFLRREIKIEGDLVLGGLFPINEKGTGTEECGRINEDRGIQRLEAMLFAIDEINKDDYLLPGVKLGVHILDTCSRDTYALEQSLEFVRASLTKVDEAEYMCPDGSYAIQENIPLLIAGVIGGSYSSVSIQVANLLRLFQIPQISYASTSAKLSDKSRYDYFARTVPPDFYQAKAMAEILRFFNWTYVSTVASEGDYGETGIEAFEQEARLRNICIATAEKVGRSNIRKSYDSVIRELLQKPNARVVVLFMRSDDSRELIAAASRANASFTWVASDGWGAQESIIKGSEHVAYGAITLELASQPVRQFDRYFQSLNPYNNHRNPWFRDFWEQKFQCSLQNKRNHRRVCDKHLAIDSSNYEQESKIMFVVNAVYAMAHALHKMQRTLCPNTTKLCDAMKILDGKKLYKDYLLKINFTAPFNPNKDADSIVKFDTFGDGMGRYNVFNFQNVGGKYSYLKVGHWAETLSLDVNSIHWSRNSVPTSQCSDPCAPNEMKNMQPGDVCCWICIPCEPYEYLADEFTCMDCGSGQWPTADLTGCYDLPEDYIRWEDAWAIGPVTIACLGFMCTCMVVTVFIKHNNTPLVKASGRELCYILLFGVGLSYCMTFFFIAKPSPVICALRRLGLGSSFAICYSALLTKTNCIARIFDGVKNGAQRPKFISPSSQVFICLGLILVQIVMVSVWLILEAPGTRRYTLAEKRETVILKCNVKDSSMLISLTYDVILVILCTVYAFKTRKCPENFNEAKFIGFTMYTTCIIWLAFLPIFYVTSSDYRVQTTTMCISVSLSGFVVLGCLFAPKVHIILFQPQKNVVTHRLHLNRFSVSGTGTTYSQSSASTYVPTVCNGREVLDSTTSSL

[6] = biological target: Metabotropic glutamate receptor 4 (Homo sapiens) (UniProt Q14833); assay: Negative allosteric modulation of human mGlu4 receptor expressed in CHO cells co-expressing Gqi5 assessed as inhibition of glutamate induced calcium mobilization preincubated for 142 sec followed by glutamate addition at EC20 concentration for 120 sec and measured after 40 sec addition of glutamate at EC80 concentration by Fluo-4 AM dye based fluorescence assay relative to glutamate; format: functional, cell-based; conditions: time 302.0 sec
Chain of Metabotropic glutamate receptor 4 (Homo sapiens) (Q14833 whole entry): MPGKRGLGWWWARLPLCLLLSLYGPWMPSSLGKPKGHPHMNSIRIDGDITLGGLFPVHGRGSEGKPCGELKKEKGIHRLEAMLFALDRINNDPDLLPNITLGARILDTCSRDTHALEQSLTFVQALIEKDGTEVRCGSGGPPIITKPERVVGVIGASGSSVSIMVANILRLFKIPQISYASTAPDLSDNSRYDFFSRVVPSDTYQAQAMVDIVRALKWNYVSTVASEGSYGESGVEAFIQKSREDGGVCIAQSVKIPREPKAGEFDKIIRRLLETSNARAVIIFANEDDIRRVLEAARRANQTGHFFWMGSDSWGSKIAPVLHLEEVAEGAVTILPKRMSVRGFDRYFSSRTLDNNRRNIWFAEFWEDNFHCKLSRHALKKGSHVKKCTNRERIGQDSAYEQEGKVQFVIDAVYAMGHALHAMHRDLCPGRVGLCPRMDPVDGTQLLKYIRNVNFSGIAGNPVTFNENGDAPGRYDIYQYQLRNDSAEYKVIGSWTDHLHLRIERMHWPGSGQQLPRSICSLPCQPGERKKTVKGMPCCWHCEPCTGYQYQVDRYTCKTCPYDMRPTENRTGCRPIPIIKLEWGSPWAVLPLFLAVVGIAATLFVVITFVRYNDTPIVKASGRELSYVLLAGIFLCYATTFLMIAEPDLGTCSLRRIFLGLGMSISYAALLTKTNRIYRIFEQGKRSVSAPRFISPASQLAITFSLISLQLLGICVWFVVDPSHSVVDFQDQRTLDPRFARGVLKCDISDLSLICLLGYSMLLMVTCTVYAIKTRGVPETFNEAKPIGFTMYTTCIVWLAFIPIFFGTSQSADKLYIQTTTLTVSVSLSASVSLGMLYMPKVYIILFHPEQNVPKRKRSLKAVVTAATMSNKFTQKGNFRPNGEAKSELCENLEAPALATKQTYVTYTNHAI

[7] = biological target: Metabotropic glutamate receptor 7 (Homo sapiens) (UniProt Q14831); assay: (§3) Negative allosteric modulation of human mGlu7 receptor expressed in HEK293-A co-expressing Galpha15 assessed as inhibition of DL-AP4 induced-calcium mobilization preincubated for 140 sec followed by DL-AP4 addition at EC20 concentration for 125 sec and measured after 90 sec addition of glutamate at EC80 concentration by Fluo-4 AM dye based fluorescence assay; format: functional, cell-based; conditions: time 355.0 sec
Chain of Metabotropic glutamate receptor 7 (Homo sapiens) (Q14831 whole entry): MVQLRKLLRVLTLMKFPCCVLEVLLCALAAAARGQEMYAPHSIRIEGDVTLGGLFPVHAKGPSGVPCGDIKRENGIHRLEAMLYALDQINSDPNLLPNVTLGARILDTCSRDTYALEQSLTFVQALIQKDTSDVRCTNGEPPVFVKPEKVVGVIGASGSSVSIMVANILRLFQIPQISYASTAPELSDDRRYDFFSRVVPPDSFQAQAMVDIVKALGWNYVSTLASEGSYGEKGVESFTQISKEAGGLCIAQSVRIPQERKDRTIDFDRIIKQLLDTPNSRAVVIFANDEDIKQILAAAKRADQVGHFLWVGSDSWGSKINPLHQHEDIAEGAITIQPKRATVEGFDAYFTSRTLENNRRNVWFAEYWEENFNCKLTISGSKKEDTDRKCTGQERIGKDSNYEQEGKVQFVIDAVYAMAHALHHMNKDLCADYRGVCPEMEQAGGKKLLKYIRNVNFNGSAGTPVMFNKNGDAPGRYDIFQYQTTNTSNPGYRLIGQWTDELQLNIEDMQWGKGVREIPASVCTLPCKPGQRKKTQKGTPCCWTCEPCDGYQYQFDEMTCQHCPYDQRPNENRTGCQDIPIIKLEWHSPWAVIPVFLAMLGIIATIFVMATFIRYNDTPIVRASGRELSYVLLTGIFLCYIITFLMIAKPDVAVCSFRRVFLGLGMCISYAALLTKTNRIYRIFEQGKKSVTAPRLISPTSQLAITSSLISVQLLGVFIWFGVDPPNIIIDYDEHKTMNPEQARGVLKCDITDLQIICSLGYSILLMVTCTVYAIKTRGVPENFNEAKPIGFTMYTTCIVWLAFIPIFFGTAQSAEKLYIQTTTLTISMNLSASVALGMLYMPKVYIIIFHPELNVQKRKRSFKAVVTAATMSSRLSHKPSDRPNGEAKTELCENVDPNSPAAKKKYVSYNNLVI
Outline: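 HEK293 cells stably co-expressing human mGlu7 and mouse Gα15 were plated at 15,000/well in dialyzed-FBS medium and grown overnight at 37 °C. They were loaded with Fluo-4-AM (final 1.15 μM) for 50 min at RT, then read at RT in a triple-add assay with DL-AP4 as agonist. Compounds were run as 10-point 1:3 curves; ex 480/em 530 nm. Data were normalized to maximal agonist response and fitted to a four-parameter logistic equation.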

[8] = biological target: Metabotropic glutamate receptor 1 (Homo sapiens) (UniProt Q13255); assay: Negative allosteric modulation of tetracycline-inducible human mGlu1 receptor expressed in human T-REx-293 cells by calcium mobilization assay; format: functional, cell-based
[9] = Drug metabolism in cryopreserved rat Hepatocyte assessed as amide hydrolysis mediated metabolite formation at 10 uM measured after 4 hrs; format: ADME, cell-based; conditions: hepatocytes; outline: as §2
[10] = biological target: Metabotropic glutamate receptor 8 (Homo sapiens) (UniProt O00222); assay: as §3, with “mGlu8” for “mGlu7 receptor”, “HEK293-A” for “HEK293-A co-expressing Galpha15”, “glutamate” for “DL-AP4”; format: functional, cell-based; conditions: time 355.0 sec
Chain of Metabotropic glutamate receptor 8 (Homo sapiens) (O00222 whole entry): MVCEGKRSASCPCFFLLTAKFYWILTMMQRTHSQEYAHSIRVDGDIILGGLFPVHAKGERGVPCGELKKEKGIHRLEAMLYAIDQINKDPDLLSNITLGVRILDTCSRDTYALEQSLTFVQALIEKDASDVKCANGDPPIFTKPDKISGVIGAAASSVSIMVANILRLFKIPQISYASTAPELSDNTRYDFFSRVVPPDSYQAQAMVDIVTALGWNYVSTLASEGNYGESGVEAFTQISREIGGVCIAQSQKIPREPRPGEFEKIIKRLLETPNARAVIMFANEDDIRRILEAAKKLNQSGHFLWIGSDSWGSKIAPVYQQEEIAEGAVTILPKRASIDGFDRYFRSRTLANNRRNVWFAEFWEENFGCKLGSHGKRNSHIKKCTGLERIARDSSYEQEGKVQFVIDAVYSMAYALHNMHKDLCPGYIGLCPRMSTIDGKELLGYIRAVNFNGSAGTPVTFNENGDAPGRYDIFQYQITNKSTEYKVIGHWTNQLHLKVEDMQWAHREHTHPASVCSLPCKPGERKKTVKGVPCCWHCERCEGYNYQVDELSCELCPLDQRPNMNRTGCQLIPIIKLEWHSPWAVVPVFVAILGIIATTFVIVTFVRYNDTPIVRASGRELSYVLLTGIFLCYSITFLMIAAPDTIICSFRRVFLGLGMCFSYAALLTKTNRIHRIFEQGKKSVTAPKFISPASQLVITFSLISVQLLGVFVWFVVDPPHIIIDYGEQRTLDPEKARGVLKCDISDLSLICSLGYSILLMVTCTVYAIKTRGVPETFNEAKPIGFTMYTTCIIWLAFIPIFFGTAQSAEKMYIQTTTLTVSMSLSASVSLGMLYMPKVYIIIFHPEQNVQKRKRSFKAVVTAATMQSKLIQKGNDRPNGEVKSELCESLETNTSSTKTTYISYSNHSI
Outline: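 HEK293 cells stably co-expressing human mGlu8 and mouse Gα15 were plated at 15,000/well and grown overnight. Fluo-4-AM (final 1.15 μM) was loaded for 50 min at 37 °C, […]. The FDSS run was at RT: compound, then glutamate EC20, then EC80 additions. Compounds were run as 10-point 1:3 curves; ex 480/em 530 nm. Data were normalized to glutamate ECmax and fitted to a four-parameter logistic equation.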

[11] = Drug metabolism in cryopreserved human Hepatocyte assessed as amide hydrolysis mediated metabolite formation at 10 uM measured after 4 hrs; format: ADME, cell-based; conditions: hepatocytes; outline: as §2
[12] = Drug metabolism in cryopreserved dog Hepatocyte assessed as amide hydrolysis mediated metabolite formation at 10 uM measured after 4 hrs; format: ADME, cell-based, Canis lupus familiaris; conditions: hepatocytes; outline: as §2
[13] = biological target: Metabotropic glutamate receptor 2 (Homo sapiens) (UniProt Q14416); assay: Negative allosteric modulation of human mGlu2 receptor expressed in HEK293 cells harboring GIRK by thallium flux assay; format: cell-based
Chain of Metabotropic glutamate receptor 2 (Homo sapiens) (Q14416 19-872 limits assumed): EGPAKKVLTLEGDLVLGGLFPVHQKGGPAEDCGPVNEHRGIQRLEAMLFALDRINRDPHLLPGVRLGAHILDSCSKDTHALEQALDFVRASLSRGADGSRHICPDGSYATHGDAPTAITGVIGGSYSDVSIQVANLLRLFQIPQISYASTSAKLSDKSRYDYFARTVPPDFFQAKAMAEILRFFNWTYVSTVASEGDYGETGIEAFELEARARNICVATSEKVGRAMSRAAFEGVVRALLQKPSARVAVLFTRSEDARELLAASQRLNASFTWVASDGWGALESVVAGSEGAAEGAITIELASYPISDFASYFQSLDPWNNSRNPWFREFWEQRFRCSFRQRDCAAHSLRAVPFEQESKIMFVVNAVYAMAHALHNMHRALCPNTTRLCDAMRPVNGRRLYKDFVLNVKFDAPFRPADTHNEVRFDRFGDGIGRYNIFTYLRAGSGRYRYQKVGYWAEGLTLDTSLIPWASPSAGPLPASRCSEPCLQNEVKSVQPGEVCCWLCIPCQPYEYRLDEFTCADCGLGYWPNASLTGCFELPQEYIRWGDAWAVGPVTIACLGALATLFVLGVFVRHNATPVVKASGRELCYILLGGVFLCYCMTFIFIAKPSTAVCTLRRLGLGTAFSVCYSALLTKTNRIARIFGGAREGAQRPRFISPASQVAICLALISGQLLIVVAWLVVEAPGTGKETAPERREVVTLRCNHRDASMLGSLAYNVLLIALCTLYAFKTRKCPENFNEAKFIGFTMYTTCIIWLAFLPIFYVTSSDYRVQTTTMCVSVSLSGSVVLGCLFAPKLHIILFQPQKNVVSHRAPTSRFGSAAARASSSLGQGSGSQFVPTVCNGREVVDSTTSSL

[14] = Unbound fraction in human plasma at 5 uM incubated for 6 hrs by equilibrium dialysis based LC-MS/MS analysis; format: ADME, cell-free; outline: as §1

Fu [1]: 0.219
SMILES: Cc1cc(Oc2ccnn2C)cc(C(=O)Nc2nc(C)cs2)n1

K(p,uu,brain) [2]: Not_determined(Unstable)
Fu [1]: Not_determined(Unstable)
SMILES: Cc1cccc(NC(=O)c2cc(Oc3ccnn3C)cc(C)n2)n1

K(p,uu,brain) [2]: Not_determined(Unstable)
Fu [1]: Not_determined(Unstable)
SMILES: Cc1cccc(NC(=O)c2cc(Oc3cc(C)nn3C)cc(C)n2)n1

K(p,uu,brain) [2]: Not_determined(Unstable)
Fu [14]: 0.004
Fu [1]: Not_determined(Unstable)
Fu [3]: 0.003
SMILES: Cc1cc(Oc2cnn(C)c2C(F)(F)F)cc(C(=O)Nc2nc(C)cs2)n1

Continued, compound first:

SMILES: Cc1cc(Oc2cnn(C)c2C(F)(F)F)cc(C(=O)Nc2ccc(F)cn2)n1
K(p,uu,brain) [2]: Not_determined(Unstable)
Fu [1]: Not_determined(Unstable)
Fu [3]: 0.002

SMILES: Cc1cccc(NC(=O)c2cc(Oc3cnn(C)c3C(F)(F)F)cc(C)n2)n1
K(p,uu,brain) [2]: Not_determined(Unstable)
Fu [1]: Not_determined(Unstable)

SMILES: Cc1cc(Oc2cnn(C)c2)cc(C(=O)Nc2ccc(F)cn2)n1
Drug metabolism [4]: metabolite_detected
Imax [5]: 58%
Activity [6]: inactive
Activity [7]: inactive
Activity [8]: inactive
Drug metabolism [9]: metabolite_detected
Activity [10]: inactive
Drug metabolism [11]: metabolite_detected
Drug metabolism [12]: metabolite_detected
Activity [13]: inactive
